A value given as a limit tells only on which side of the number the result lay.

Broadly, the IC50 is the concentration at which inhibition is half-maximal. A lower IC50 goes with higher potency.

For assay [1], the system named is HaCaT. The assay can be described thus: Growth inhibition of human HaCaT cells assessed as lactate dehydrogenase release at 2 uM after 4 hrs by UV method. In kind it is functional. The essentials: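 HaCaT cells were exposed to compound at 2 µM for 4 h at 37 °C. Extracellular LDH activity in the medium was measured by the UV method with pyruvate and NADH. Values were compared against vehicle controls (n = 3).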

In assay [2] the test system is HaCaT. The assay can be described thus: Antiproliferative activity against human HaCaT cells. The format is functional, cell-based. The essentials:
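HaCaT keratinocytes were seeded at 2.5 × 10^4 per well in DMEM and grown 24 h. Cells were trypsinized (0.5% trypsin, 0.2% EDTA, 20 min, 37 °C) and counted by phase contrast microscopy. Inhibition was taken relative to vehicle (n = 3). IC50 was interpolated from a log concentration-response using ≥4 concentrations.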

For `CC(=O)C1=C(O)C=C2Oc3c(C(C)=O)c(O)c(C)c(O)c3[C@@]2(C)C1=O` [(+)-USNIC ACID], in assay [1], the Activity turned out to be 168 mU/mL. In assay [2], this molecule gave a half-maximal inhibitory concentration (IC50) of 2.1 µM.

Consider `O=C1c2c(O)cccc2Cc2cccc(O)c21` [ANTHRALIN], for which the Activity in assay [1] stood at 294 mU/mL. The half-inhibitory concentration (IC50) in assay [2] is 0.7 µM.

For `COC(=O)c1c(C)cc(OC(=O)c2c(C)cc(O)c(C=O)c2O)c(C)c1O` [ATRANORIN], the IC50 in assay [2] was greater than 5 µM.

Take `COC(=O)c1c(C)cc(O)c(C)c1O` [ATRARIC ACID]: in assay [2], the half-maximal inhibitory concentration (IC50) was greater than 5 µM.

For `COc1cc(C)c(C(=O)Oc2cc(C)c(C(=O)O)c(O)c2C)c(OC)c1C` [DIFFRACTAIC ACID], in assay [1], the Activity was 136 mU/mL. In assay [2], this molecule showed an IC50 of 2.6 µM.

`CCOC(=O)c1c(C)cc(O)c(C=O)c1O` [ETHYL HEMATOMMATE] gave an IC50 in assay [2] greater than 5 µM.

As to `Cc1cc(OC(=O)c2c(C)cc(OC(=O)c3c(C)cc(O)cc3O)cc2O)cc(O)c1C(=O)O` [GYROPHORIC ACID], the Activity in assay [1] turned out to be 138 mU/mL. This molecule displayed an IC50 in assay [2] of 1.7 µM.

For the molecule `C=C1C(=O)O[C@@H](CCCCCCCCCCCCC)[C@@H]1C(=O)O` [PROTOLICHESTERINIC ACID], the IC50 in assay [2] is greater than 5 µM.

The values above are taken from ChEMBL document CHEMBL1141858, “Lichen metabolites. 2. Antiproliferative and cytotoxic activity of gyrophoric, usnic, and diffractaic acid on human keratinocyte growth” (J Nat Prod, 1999).
